Bioassay records from PubChem BioAssay.
aDG glyco act: increases alpha dystroglycan glycosylation; Pro5-aDG cells, alpha-DG glycosylation AlphaScreen (IIH6); 0% Pro5, 100% B10-LARGE cell signal; activation, % at 10 µM; 360,000 tested, 0.22% active;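 active means activation of at least 8% versus controls, or a plate z-score of at least 8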;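 further: Pro5 are CHO cells carrying HIG-tagged alpha-DG that lacks glycosylation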
HNF4A DNA FP: change in binding of human HNF4 alpha to DNA. P41235. HNF4a-FITC DNA binding, fluorescence polarization, 1 h. activity change, % at 10 µM. 360,000 tested, 0.3% active. AID 1224865; in the data active means activity change above about 30%, passing the limit was not always enough
CSN deneddyl inh: blocks human CSN-mediated cullin deneddylation | Purified CSN, SCF-Nedd8-OG deneddylation, fluorescence polarization | inhibition, % at 12.5 µM | 360,000 tested, 0.38% active | AID 651999;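 active means pattern-corrected inhibition above about 35%, with an unprinted fluorescence ratio check between 0.5 and 1.5, limit read from the data, passing the limit was not always enough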
Target sequence (Q92905 whole entry, looked up, one chain of several): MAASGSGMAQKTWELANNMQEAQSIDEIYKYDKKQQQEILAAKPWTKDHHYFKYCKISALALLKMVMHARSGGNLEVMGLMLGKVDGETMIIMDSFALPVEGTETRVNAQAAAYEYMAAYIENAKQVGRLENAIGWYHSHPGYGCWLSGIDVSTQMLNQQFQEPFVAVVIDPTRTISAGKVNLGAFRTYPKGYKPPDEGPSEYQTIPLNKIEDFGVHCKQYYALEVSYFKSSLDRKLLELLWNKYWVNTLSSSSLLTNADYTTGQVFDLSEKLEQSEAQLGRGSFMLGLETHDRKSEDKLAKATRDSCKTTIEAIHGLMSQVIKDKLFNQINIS
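Test system: Human Csn5 produced in HEK293T cells | Compound: 12.5 µM single point | Times: 90 min, room temperature | Signal: Fluorescence polarization readout | Read-out basis: % inhibition of substrate cleavage by Csn5 | Controls: no-enzyme wells high, enzyme-with-substrate wells low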
Rev-erbA mod: Rev-erb alpha (human) modulation; Rev-erbα–FITC-DNA binding, fluorescence polarization, 90 min; activity, % at 10 µM; 370,000 tested, 0.79% active;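 active means activity above about 14%, limit read from the data; passing the limit was not always enough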
aDG conf: confirmation of alpha dystroglycan glycosylation activators; activation, % at 10 µM (by protocol); Pro5-aDG cells, alpha-DG glycosylation, IIH6 AlphaLISA; scaled to LARGE-overexpressing B10 cells as 100%; 600 tested, 17% active; AID 651671; shares compounds with aDG glyco act;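 active means activation of at least 7% in one or more replicates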;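 further: cells exposed to compound for two days before detection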
A number is an active result; - = inactive; . = no result given. Rows were chosen to be rich in hits. Some 1.5% of all compounds tested hit in one or more screens of this group.

SMILES	aDG glyco act	HNF4A DNA FP	CSN deneddyl inh	Rev-erbA mod	aDG conf
Fc1ccc2nc(Nc3nc4c(F)cccc4s3)sc2c1	-	-	-	-	.
CCCOc1ccc(C(=O)N(CC(C)C)c2c(N)n(Cc3ccccc3)c(=O)[nH]c2=O)cc1	5.7	-	-	-	-
NS(=O)(=O)c1ccc(CCNCc2cc(Br)ccc2OCc2ccccc2F)cc1	7.6	-	-	-	-
COCCn1c(-c2ccc(C)cc2)nc2c(c(=O)c3ccccc3n2C)c1=O	-	-	-	-	.
COc1ccc(OC)c(C(=O)c2ccc(C(=O)Nc3ccccc3)cc2)c1	-	-	-	-	.
COC(=O)COc1ccc(S(=O)(=O)Nc2ccc(C(N)=O)cc2)cc1Cl	77	-	-	-	-
Cc1ccc(C)c(N2CCN(CCCNC(=O)Cn3cccc3C(=O)c3ccccc3)CC2)c1	10	-	-	-	-
CC1CCCN(CCCNC(=O)c2nn(C)c3c2CSc2ccccc2-3)C1 (stereo not drawn)	6.3	-	-	-	9.0
COc1cc(C(=O)Nc2ccc(NC(=O)c3ccccc3)nc2)cc(OC)c1OC	-	-	-	-	.
Cc1ccc(S(=O)(=O)c2nnn3c2nc(N2CCOCC2)c2ccccc23)cc1C	-	-	-	-	.
COC(=O)c1ccccc1NC(=O)N1c2ccccc2Sc2ccccc21	-	-	-	-	.
Cc1nn(C)cc1C1C2=C(CC(C)(C)CC2=O)N(c2ccccc2)C2=C1C(=O)CC(C)(C)C2	4.2	-	-	-	-
COC(=O)c1ccccc1-c1ccc(/C=N/NC(=O)c2cc3ccccc3o2)o1	-	-	-	-	.
Cc1cc2c(cc1C)C(=O)C(Br)=C(N)C2=O	6.1	-	-	-	-
O=C1c2ccccc2-c2nc3ccccc3nc21	-	-	-	-	.
O=C(OCCN1CCN(C2CN(Cc3cn(Cc4ccc([N+](=O)[O-])cc4)nn3)S(=O)(=O)C2)CC1)c1cc2ccccc2o1 (stereo not drawn)	.	.	.	-	.
CC(C)CN1C(=O)[C@@]2(CC(=O)N(C)C2c2ccccc2)c2cc(-n3cc(CCCC#N)nn3)ccc21 (stereo partly drawn)	.	.	.	-	.
COC(=O)[C@H]1C[C@@]2(N3CCCCC3)c3ccccc3N(S(=O)(=O)c3ccccc3)[C@H]2N1	.	.	.	-	.
C=CCN1C(=O)/C(=C2/Sc3ccccc3N2CC)SC1=S	-	-	-	-	.
CCn1c(Cc2cccs2)nnc1SCC(=O)Nc1ccccc1-c1ccccc1	.	.	.	-	.
COc1cccc(CN(C)C(=O)c2cccc(S(=O)(=O)N3CCN(c4ccc(F)cc4)CC3)c2)c1OC	3.5	-	-	-	-
COC(=O)[C@@]1(C)[C@H]2C(=O)N(Cc3ccccc3)C(=O)[C@H]2[C@H]2CN=C(SCc3ccc(C#N)cc3)N21	5.6	-	-	-	-
Cc1ccc(-n2c(SCC(N)=O)nnc2-c2ccco2)cc1	4.3	-	-	-	-
Cc1cc(=O)oc2cc(OCC(=O)N3CCc4ccccc4C3)ccc12	4.2	-	-	-	-
CC1(C(=O)N/N=C/c2ccc([N+](=O)[O-])o2)CC1(Br)Br (stereo not drawn)	4.6	-	-	-	-
SMILES	aDG glyco act	HNF4A DNA FP	CSN deneddyl inh	Rev-erbA mod	aDG conf
COc1ccccc1NS(=O)(=O)c1cc(NC(=O)c2ccc(Cl)nc2)ccc1Cl	-	-	-	-	.
O=C(Nc1nnc(C(F)(F)F)s1)c1ccc(Br)s1	-	-	-	-	.
CCCCc1c(C)nn(-c2nnc3c4ccccc4n(C)c3n2)c1C	4.2	-	-	-	-
O=C(CNC(=O)c1ccccc1F)NCc1ccncc1	5.9	-	-	-	-
C=CCNC(=S)NNC(=O)CCC(O)CCCCC (stereo not drawn)	8.4	-	-	-	-
COc1ccc(CCN2C(=O)CSC2=Nc2ccc(C(C)C)cc2)cc1OC	2.9	-	-	-	-
Cc1cc(CNC(=O)COc2cc(F)ccc2[N+](=O)[O-])c2ccccc2n1	8.2	-	-	-	-
CC(=O)Oc1cccc(Nc2ncnc3ccccc23)c1	-	-	-	-	.
O=C(NNc1ccnc2cc(Cl)ccc12)C1CCCCC1	10	-	-	-	-
Cc1ccc(OCc2nnc(SCC(=O)c3ccc4ccccc4c3)n2-c2ccc(Cl)cc2)cc1	.	.	.	-	.
Cc1ccc(C(=O)OCC(=O)c2ccccc2)cc1	-	-	-	-	.
O=C(Cn1cnc2ccccc21)Nc1ccc(SC(F)F)cc1	10	-	-	-	-
C[C@@H]1CCN(C2CC2)S(=O)(=O)c2c(cccc2N2CC[C@H](O)C2)O1	.	.	.	-	.
COc1ccc(NC(=O)CN(C)C(=O)CNC(=O)c2sc3ccccc3c2Cl)cc1	-	-	-	-	.
CCN1C(=O)/C(=C2/Sc3ccc(OC)cc3N2C)SC1=Nc1ccc(OC)cc1	-	-	-	-	.
COc1ccc(N=C2SCC(=O)N2CCc2ccc(OC)c(OC)c2)cc1	-	-	-	-	.
CCC(=O)c1ccc(N2CCN(C(=O)c3ccc(F)cc3)CC2)c(F)c1	-	-	-	-	.
O=C(c1cccc(F)c1F)N1CCCC(c2nc(-c3cccs3)no2)C1 (stereo not drawn)	.	.	.	-	.
COc1ccc(CN2CN3Cc4cc(F)ccc4C3CS2(=O)=O)cc1 (stereo not drawn)	.	.	.	-	.
COCCCN1C(=O)[C@H](CC(=O)NCc2cccc3ccccc23)[C@]2(C(=O)OC)CCCCC=C12	.	.	.	-	.
CC(C)C(NC(=O)[C@H](Cc1ccc(O)cc1)NC(=O)OC(C)(C)C)P(=O)(O)OC(Cc1ccccc1)C(=O)O (stereo partly drawn)	.	.	.	-	.
COC(=O)[C@]12CCCCC=C1N(Cc1cccc3ccccc13)C(=O)[C@H](CC(=O)NCCC(C)C)C2	5.6	-	-	-	-
Cc1cc(NC(=O)CSc2c3c(nc4ccccc24)CCC3)no1	8.2	-	-	-	-
Cc1ccccc1OCC(=O)N/N=C/c1ccc([N+](=O)[O-])o1	7.9	-	-	-	-
COc1ccc(C(=O)Nc2ccc(Cl)c(S(=O)(=O)Nc3ccccc3OC)c2)cc1	3.7	-	-	-	-
SMILES	aDG glyco act	HNF4A DNA FP	CSN deneddyl inh	Rev-erbA mod	aDG conf
C=CS(=O)(=O)N(Cc1ccc(F)cc1)C(=C)C(=O)OC	.	.	.	-	.
CC(C)CC1C(=O)N2CCC[C@H]2C2(O)O[C@](NC(=O)C3C=C4c5cccc6[nH]c(Br)c(c56)C[C@H]4N(C)C3)(C(C)C)C(=O)N12 (stereo partly drawn)	.	.	.	-	.
CC(C)(C)c1nnc(NC(=O)Nc2ccc(Cl)cc2)s1	2.2	-	-	-	-
Cn1nnnc1SCC1=C(C(=O)O)N2C(=O)[C@H](NC(=O)C(O)c3ccccc3)C2SC1 (stereo partly drawn)	.	.	.	-	.
Cc1nn(C)c(C(=O)NCc2ccc(Cl)cc2)c1Cl	4.9	-	-	-	-
C[C@H]1CN([C@@H](C)CO)S(=O)(=O)c2ccc(Br)cc2O[C@H]1CN(C)C(=O)CN(C)C	10	-	-	-	-
O=C(CNC(=O)c1ccccc1F)Nc1ccncc1	-	-	-	-	.
COC(=O)c1ccc(N2NC(=O)/C(=C/c3ccc(-c4ccc(Cl)c(C(=O)O)c4)o3)C2=O)cc1	-	-	-	-	.
Cc1ccc(N(Cc2cc3ccc(C)cc3[nH]c2=O)C(=O)c2ccco2)c(C)c1	2.4	-	-	-	-
CCCCN1CCc2c1nc1ccc(Br)cc1c2N	3.6	-	-	-	7.8
c1cnc2nc3c4ccccc4c4ccccc4c3nc2c1	-	-	-	-	.
